Test results from paper PMC3145891 (Naunyn-Schmiedeberg's Archives of Pharmacology, 2011).

Key:
[1] = system: PKA (VASP phosphorylation) in human platelets; test: VASP phosphorylation western blot, pVASP Ser-157; assay type: cell-based
Outline: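 Washed human platelets were exposed to various analog concentrations for the indicated times. Protein extracts (10 µg) were run on 9% reducing SDS-PAGE and wet-blotted to nitrocellulose. Blots were blocked in 3% milk/Tris-saline-Tween and probed 1:10,000 with 16C2 (pVASP Ser-239, PKG site) or 5C6 (pVASP Ser-157, PKA site). HRP goat anti-mouse (1:5,000) and ECL gave detection.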

[2] = system: cAMP antibody (ENZO cAMP-EIA); test: ENZO cAMP-EIA, acetylation protocol; assay type: binding; settings: EC50cAMP/EC50Analog, acetylated
[3] = system: cAMP antibody (ENZO cAMP-EIA); test: ENZO cAMP-EIA, non-acetylated; assay type: binding; settings: non-acetylated cAMP-EIA from ENZO
CHO cells = test: Cell membrane permeability in CHO cells; assay type: in vitro ADME, Chinese hamster; settings: serum-free medium, normally 20 min
Outline: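 CHO cells were grown in DMEM with 10% FBS and 1% penicillin/streptomycin at 37°C, 5% CO2. Cells were exposed to various analog concentrations in serum-free medium, normally for 20 min, then PBS-washed. Lysis used hypotonic buffer on ice for 30 min, scraping, liquid-nitrogen freeze/thaw and needle disruption. Cleared supernatant was lyophilized for EIA. Intracellular concentration assumed a 1.5 pl cell volume; % permeability = intracellular/extracellular […].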

human platelets = test: Cell membrane permeability in washed human platelets; assay type: in vitro ADME
Outline: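 Human blood from medication-free donors was collected into citrate–EGTA buffer. Platelet-rich plasma (300×g) was pelleted (380×g), washed in Hepes buffer pH 7.4 and used at 3 × 10^8 platelets/ml. Cells were exposed to analogs at 37°C, normally for 20 min or over a time course. They were lysed in […] buffer pH 8.1 with 1 mM IBMX on ice, then freeze/thaw and needle disruption. Lyophilized supernatant went to EIA, assuming a 5.2 fl cell volume.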

Nc1ncnc2c1ncn2[C@H]1C[C@@H]2OP(=O)(O)OC[C@H]2O1 [2′-dcAMP, 2`- Deoxyadenosine- 3`,5`- cyclic monophosphate]
VASP phosphorylation (PKA site), result in words [1]: no VASP phosphorylation
Specificity ENZO cAMP-EIA [2]: 0.034
Relative binding EC50cAMP/EC50Analog [3]: 0.22
cNMP conc. inside CHO cells (% of external) (CHO cells): 0.1 ± 0.2%
Diffusion into the cell, result in words (human platelets; compounds with log Kw < 1): too hydrophilic for any diffusion into the cell
cNMP conc. inside platelets (% of external) (human platelets; washed human platelets, 37°C, normally 20 min): 0.2 ± 0.3%
